According to ChEMBL document CHEMBL1157509, “Alpha-glucosidase inhibitor from Kothala-himbutu (Salacia reticulata WIGHT)” (J Nat Prod, 2008):
The source made the active and inactive calls. The rule behind the calls is not given here.

Tests used:
[1] = biological target: T1, Sucrase-isomaltase, intestinal (Rattus norvegicus, UniProt P23739); assay: Inhibition of rat intestinal sucrase
How it was run: (§1)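 Crude enzyme from rat intestinal acetone powder in 0.1 M K3PO4 buffer (5 mM EDTA, pH 7). Substrates: maltose 25 mM (maltase), sucrose 100 mM (sucrase), isomaltose 25 mM (isomaltase). Sample added in DMSO. Incubated 30 min, then stopped with 2 M Tris-HCl. Released glucose measured by glucose oxidase. IC50 read graphically from percent inhibition versus log concentration.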

[2] = biological target: T1, Sucrase-isomaltase, intestinal; assay: Inhibition of rat intestinal isomaltase; how it was run: as §1
[3] = biological target: T2, Pancreatic alpha-amylase (Sus scrofa) (UniProt P00690); assay: Inhibition of pig pancreas alpha amylase
T2 sequence (whole entry): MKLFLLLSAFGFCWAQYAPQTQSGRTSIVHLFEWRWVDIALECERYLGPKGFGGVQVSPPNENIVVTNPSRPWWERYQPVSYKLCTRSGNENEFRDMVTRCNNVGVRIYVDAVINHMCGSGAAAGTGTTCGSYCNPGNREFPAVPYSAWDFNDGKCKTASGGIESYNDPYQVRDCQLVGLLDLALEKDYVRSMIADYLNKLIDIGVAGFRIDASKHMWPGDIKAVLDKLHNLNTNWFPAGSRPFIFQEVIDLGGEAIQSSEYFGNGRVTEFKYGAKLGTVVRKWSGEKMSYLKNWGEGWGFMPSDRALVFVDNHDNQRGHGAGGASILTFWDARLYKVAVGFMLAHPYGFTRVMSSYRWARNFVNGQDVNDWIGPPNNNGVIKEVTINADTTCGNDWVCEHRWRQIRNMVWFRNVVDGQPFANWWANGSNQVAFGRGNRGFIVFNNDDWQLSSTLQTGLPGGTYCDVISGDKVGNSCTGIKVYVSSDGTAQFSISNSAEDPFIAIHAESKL

T1 sequence (P23739 1-1013 limits assumed): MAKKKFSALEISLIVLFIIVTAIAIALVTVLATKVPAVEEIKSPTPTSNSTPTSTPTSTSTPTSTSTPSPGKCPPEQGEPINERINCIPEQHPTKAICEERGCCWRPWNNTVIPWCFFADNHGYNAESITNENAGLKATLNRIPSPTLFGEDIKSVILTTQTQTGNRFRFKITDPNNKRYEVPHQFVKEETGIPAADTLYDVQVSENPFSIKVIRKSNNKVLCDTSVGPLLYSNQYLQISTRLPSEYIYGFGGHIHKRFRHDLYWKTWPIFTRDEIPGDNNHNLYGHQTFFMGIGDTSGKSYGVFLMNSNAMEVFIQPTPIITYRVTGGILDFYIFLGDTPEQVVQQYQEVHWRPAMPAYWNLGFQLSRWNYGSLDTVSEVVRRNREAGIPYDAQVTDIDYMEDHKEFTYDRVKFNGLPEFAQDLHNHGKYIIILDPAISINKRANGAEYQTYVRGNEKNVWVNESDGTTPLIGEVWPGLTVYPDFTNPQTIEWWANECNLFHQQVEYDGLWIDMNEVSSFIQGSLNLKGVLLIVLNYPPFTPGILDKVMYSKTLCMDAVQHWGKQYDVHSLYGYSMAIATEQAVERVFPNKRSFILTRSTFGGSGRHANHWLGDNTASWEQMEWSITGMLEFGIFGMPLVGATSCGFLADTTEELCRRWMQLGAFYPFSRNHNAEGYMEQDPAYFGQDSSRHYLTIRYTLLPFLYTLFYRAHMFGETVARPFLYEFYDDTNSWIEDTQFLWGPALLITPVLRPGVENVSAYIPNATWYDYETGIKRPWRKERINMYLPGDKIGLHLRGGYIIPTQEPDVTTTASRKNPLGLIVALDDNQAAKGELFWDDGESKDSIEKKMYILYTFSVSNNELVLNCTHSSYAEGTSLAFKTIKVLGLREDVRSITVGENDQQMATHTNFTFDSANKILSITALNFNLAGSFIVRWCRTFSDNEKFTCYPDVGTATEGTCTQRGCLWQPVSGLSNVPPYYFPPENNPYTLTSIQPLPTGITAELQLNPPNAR
T1 sequence (P23739 1014-1841 limits assumed): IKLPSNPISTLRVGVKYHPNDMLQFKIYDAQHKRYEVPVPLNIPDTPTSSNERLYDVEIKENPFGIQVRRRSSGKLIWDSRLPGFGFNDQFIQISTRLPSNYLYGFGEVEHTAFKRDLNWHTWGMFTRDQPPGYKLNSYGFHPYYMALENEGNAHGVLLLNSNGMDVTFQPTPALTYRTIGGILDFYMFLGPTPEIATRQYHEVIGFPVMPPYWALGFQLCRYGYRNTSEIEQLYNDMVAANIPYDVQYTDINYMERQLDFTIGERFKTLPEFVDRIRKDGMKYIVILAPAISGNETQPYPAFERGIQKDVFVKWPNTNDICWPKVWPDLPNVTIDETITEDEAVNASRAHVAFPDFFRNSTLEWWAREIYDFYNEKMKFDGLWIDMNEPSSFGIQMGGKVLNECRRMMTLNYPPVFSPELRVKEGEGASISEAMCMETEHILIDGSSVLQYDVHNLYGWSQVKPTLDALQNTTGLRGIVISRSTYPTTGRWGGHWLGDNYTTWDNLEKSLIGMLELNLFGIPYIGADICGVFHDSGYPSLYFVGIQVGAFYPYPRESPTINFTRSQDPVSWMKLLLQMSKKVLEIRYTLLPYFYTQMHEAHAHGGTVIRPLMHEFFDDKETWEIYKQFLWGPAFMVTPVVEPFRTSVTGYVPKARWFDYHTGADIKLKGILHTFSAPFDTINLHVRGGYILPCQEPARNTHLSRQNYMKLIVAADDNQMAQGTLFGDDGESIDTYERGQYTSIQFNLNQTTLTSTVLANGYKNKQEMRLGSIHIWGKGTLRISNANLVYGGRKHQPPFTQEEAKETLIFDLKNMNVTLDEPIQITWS

| SMILES | IC50 [1] | Ki [1] | IC50 [2] | Ki [2] | Activity [3] |
| --- | --- | --- | --- | --- | --- |
| O=S(=O)([O-])O[C@@H]([C@H](O)[C@H](O)[C@@H](O)CO)[C@H](O)C[S+]1C[C@@H](O)[C@H](O)[C@H]1CO (stereo partly drawn) [KOTALANOL] | 1370 nM | 420 nM | 4480 nM | 4200 nM |  |
| [O-][S+]1CC(O)C(O)C(O)CC(O)CC(O)C(O)C(O)C(O)C1 (stereo not drawn) | 186 nM | 52 nM | 99 nM | 420 nM | inactive |
| O=S(=O)([O-])O[C@@H](CO)[C@H](O)C[S@+]1C[C@@H](O)[C@H](O)[C@H]1CO [SALACINOL] | 2510 nM | 200 nM | 1770 nM | 1100 nM |  |
